Measured values: ChEMBL document CHEMBL1933058, “5-(2-amino-pyrimidin-4-yl)-1H-pyrrole and 2-(2-amino-pyrimidin-4-yl)-1,5,6,7-tetrahydro-pyrrolo[3,2-c]pyridin-4-one derivatives as new classes of selective and orally available Polo-like kinase 1 inhibitors” (Bioorg Med Chem Lett, 2012)
Values after ≈ are worked out from the molar mass of the structure shown.

Legend:
[1] = Clearance in Nu/Nu Balb Harlan mouse at 10 mg/kg, iv; type: ADME, organism-based; design: dose 10 mg/kg, route intravenous; conditions: in vivo
Summary of the method: (§1)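 Male Balb Nu/Nu mice (Harlan) received a single 10 mg/kg intravenous dose, n = 3 animals per study. Vehicle was either trifluoroacetate salt in dextrose or free base in 50% PEG 400/glucosate, depending on compound. Parameters were reported as mean ± standard deviation.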

[2] = Inhibition of SULU1
[3] = Volume of distribution at steady state in Nu/Nu Balb Harlan mouse at 10 mg/kg, iv; type: ADME, organism-based; design: dose 10 mg/kg, route intravenous; conditions: in vivo, read-out: Vdss
[4] = target: Serine/threonine-protein kinase PAK 4 (Homo sapiens, UniProt O96013); assay: Inhibition of PAK4
[5] = Half life in Nu/Nu Balb Harlan mouse at 10 mg/kg, iv; type: ADME, organism-based; design: dose 10 mg/kg, route intravenous; conditions: in vivo; summary of the method: as §1
A2780 = assay: Cell cycle arrest in human A2780 cells assessed as induction of phospho Thr199 nucleophosmin level after 24 hrs by Western blotting analysis; type: functional, cell-based
Summary of the method: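 A2780 cells were treated for 24 h at 0.05, 0.5 and 5 µM, with nocodazole as positive control. Lysates were immunoblotted for pSer10 histone H3, pThr199 nucleophosmin, cyclin B1, cyclin A, PARP cleavage and caspase 3 activation.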

[6] = target: Tyrosine-protein kinase JAK2 (Homo sapiens, UniProt O60674); assay: Inhibition of JAK2
[7] = target: Cyclin-dependent kinase 4/cyclin D1 (Homo sapiens, UniProt P11802); assay: Inhibition of CDK4/cyclin D1; type: protein-complex assay
[8] = target: Protein kinase C beta type (Homo sapiens, UniProt P05771); assay: Inhibition of PKCbeta
[9] = target: cAMP-dependent protein kinase catalytic subunit alpha (Homo sapiens, UniProt P17612); assay: Inhibition of PKAalpha
[10] = Intrinsic clearance in human liver microsomes at 1 uM; type: ADME, Microsome; conditions: read-out: CLH
[11] = Solubility of the compound at pH 7; type: physicochemical; conditions: buffer
MDA-MB-468 = assay: Antiproliferative activity against human MDA-MB-468 cells; type: functional, cell-based
Aurora kinase A = target: T1, Aurora kinase A (Homo sapiens, UniProt O14965); assay: Inhibition of Aurora-A
T1 sequence (O14965 whole entry): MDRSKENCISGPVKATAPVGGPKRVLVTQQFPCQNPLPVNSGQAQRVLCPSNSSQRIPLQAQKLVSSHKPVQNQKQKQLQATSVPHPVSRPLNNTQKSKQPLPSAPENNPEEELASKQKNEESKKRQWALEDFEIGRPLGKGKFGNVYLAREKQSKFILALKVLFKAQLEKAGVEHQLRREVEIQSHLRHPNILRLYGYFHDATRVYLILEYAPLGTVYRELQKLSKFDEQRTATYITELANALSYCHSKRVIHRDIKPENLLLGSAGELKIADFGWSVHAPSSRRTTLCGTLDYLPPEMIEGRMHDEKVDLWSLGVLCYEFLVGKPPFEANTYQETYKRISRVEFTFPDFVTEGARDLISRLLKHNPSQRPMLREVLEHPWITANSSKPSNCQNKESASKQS

[12] = target: MAP kinase-activated protein kinase 2 (Homo sapiens, UniProt P49137); assay: Inhibition of MAP-KAPK2
[13] = target: Hepatocyte growth factor receptor (Homo sapiens, UniProt P08581); assay: Inhibition of MET
[14] = target: Cyclin-dependent kinase 1/cyclin B1 (Homo sapiens, UniProt P06493); assay: Inhibition of CDK1/cyclin B; type: protein-complex assay
[15] = target: Tyrosine-protein kinase ABL1 (Homo sapiens, UniProt P00519); assay: Inhibition of c-ABL
Chain of Tyrosine-protein kinase ABL1 (P00519 whole entry): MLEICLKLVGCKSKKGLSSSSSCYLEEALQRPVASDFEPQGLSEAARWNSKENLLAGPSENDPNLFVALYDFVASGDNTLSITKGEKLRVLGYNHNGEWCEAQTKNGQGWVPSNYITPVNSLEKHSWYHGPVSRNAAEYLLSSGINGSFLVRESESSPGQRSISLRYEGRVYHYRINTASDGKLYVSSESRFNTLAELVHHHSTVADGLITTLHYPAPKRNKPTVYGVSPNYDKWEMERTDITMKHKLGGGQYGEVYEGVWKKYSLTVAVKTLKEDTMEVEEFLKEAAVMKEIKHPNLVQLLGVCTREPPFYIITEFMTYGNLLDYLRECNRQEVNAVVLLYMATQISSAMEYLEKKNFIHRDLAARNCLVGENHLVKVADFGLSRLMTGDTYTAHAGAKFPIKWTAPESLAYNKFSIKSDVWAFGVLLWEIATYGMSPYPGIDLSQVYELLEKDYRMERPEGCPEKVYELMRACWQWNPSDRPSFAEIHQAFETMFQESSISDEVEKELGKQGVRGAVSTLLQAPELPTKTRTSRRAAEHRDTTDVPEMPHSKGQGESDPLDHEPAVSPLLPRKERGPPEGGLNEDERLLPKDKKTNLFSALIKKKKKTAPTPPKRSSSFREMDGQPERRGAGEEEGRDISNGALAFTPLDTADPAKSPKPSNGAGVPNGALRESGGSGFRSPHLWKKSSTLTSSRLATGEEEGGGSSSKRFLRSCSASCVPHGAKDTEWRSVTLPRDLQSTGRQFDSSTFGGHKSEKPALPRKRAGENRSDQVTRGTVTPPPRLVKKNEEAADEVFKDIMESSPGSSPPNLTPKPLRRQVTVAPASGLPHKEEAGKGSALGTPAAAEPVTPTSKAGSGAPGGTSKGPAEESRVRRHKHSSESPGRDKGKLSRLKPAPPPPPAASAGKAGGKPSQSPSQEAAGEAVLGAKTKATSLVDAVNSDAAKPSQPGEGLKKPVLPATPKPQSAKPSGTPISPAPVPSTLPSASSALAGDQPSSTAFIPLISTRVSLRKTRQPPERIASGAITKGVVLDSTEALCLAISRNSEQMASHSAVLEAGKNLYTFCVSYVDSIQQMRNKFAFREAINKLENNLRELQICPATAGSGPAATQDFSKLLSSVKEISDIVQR

Chain of Tyrosine-protein kinase JAK2 (O60674 whole entry): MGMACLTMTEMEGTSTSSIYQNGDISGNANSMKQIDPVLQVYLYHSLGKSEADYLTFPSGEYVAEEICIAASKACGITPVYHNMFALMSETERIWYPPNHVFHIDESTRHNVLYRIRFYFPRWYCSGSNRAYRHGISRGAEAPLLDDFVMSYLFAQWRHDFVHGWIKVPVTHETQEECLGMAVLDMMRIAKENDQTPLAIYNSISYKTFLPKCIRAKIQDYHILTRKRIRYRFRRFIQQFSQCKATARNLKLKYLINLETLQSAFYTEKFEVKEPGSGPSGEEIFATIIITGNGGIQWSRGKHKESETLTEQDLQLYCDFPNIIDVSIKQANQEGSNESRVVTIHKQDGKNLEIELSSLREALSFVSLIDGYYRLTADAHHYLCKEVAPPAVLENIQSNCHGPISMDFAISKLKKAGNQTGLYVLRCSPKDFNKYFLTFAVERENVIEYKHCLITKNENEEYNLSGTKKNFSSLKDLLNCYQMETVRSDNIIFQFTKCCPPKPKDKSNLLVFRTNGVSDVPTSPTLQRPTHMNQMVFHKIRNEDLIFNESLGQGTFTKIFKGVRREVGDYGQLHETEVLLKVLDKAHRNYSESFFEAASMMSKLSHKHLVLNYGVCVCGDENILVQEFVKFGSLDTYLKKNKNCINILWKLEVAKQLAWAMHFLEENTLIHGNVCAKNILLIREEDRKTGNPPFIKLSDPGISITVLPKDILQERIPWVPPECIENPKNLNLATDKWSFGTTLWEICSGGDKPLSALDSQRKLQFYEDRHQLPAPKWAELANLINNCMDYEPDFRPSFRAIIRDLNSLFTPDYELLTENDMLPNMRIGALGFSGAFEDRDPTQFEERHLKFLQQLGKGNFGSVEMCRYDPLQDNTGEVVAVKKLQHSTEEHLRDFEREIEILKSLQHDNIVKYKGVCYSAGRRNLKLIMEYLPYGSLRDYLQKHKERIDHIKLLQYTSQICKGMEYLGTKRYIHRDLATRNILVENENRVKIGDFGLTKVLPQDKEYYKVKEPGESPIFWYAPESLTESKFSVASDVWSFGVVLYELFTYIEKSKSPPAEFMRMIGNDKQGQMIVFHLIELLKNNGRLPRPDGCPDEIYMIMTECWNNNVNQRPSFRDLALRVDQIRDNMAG
Chain of MAP kinase-activated protein kinase 2 (P49137 whole entry): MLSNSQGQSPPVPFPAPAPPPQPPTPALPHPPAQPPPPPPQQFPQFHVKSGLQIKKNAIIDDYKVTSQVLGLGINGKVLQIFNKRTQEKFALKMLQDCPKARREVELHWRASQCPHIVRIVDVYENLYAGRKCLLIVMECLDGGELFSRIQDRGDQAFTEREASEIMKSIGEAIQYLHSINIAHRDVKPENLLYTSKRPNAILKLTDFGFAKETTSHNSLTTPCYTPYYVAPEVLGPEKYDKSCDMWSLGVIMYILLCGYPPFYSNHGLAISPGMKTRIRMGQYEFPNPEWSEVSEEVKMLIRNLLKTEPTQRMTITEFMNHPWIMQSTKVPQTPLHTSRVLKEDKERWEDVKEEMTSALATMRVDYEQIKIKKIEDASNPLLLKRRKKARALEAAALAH
Chain of Cyclin-dependent kinase 1/cyclin B1 (P06493 whole entry): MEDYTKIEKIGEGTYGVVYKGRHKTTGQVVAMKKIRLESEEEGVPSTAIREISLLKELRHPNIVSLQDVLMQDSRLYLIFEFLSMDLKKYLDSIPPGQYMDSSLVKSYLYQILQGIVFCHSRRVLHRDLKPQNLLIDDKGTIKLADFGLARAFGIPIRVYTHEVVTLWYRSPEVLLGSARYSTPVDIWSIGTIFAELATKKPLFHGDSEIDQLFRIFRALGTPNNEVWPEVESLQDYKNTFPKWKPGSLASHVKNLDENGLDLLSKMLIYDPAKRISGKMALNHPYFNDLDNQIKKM
Chain of Cyclin-dependent kinase 1/cyclin B1 (P14635 whole entry, further chain): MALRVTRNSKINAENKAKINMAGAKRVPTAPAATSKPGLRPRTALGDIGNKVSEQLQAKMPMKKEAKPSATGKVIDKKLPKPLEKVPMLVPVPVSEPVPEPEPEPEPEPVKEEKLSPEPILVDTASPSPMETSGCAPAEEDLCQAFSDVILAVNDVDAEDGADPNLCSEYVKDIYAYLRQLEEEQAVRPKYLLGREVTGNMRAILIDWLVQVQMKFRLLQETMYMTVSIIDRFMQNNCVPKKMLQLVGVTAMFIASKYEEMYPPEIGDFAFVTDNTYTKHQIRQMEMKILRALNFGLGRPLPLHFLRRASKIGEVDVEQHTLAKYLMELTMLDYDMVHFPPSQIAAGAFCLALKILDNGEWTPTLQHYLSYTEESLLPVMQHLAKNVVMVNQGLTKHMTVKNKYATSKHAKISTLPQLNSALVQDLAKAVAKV
Chain of Protein kinase C beta type (P05771 whole entry): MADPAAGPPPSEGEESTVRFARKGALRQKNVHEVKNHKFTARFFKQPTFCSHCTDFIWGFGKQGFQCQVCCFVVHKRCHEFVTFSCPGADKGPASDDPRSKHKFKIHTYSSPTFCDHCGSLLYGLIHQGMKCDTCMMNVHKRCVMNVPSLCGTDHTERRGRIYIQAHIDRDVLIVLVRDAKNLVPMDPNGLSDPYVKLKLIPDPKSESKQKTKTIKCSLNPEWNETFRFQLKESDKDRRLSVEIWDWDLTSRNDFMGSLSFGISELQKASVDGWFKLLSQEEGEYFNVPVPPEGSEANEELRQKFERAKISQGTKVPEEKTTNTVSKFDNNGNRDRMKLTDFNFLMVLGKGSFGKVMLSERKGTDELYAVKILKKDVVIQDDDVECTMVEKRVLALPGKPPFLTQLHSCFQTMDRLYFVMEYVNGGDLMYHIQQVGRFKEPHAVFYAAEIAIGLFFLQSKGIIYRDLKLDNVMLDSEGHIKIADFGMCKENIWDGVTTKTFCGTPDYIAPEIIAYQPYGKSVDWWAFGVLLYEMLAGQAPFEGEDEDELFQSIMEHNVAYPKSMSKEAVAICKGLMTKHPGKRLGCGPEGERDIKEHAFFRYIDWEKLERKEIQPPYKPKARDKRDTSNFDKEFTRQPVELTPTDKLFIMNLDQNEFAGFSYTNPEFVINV
Chain of Cyclin-dependent kinase 4/cyclin D1 (P11802 whole entry): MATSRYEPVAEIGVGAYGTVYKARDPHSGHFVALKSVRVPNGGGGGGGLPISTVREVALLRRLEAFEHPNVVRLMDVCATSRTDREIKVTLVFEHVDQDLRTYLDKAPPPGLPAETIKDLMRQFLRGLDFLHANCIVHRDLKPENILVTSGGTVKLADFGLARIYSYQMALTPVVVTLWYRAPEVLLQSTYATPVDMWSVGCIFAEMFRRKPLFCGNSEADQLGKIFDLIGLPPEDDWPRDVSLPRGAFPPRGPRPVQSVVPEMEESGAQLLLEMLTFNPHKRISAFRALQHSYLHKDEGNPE
Chain of Cyclin-dependent kinase 4/cyclin D1 (P24385 whole entry, further chain): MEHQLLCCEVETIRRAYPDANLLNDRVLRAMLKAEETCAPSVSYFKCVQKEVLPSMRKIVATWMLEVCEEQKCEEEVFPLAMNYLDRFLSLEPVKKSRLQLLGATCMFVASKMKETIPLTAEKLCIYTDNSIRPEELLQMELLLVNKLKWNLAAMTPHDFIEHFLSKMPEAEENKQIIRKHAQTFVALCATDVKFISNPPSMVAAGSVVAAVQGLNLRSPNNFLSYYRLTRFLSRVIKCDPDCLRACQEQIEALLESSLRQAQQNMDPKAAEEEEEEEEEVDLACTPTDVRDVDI

With `CN1CCN(c2ccc(OC(F)(F)F)c(Nc3nccc(-c4cc5c(n4C)CCNC5=O)n3)c2)CC1` the clearance [1] was 66.4 mL/min/kg, the IC50 [2] was > 10 µM and the Vd [3] was 2.49 L/kg. The IC50 [4] was > 10 µM, the half-life [5] was 31.2 min and the Activity (A2780) was “Dose-dependent effect”. For the same compound, the IC50 [6] was > 10 µM, the IC50 [7] was > 10 µM and the IC50 [8] was > 10 µM. The IC50 [9] was > 10 µM, the CLint scaled at 1 µM [10] was 16.5 mL/min/kg and the solubility [11] was 163 µM (≈ 81.7 µg/mL). The IC50 (MDA-MB-468) was 0.041 µM, the IC50 (Aurora kinase A) was > 10 µM and the IC50 [12] was > 10 µM. For the same compound, the IC50 [13] was > 10 µM, the IC50 [14] was > 10 µM and the IC50 [15] was > 10 µM.
